According to ChEMBL document CHEMBL1132923, “Substituted benzamide inhibitors of human rhinovirus 3C protease: structure-based design, synthesis, and biological evaluation” (J Med Chem, 2000):
pEC50, pKi: −log10 of the molar value. In brackets after ≈: the same amount, converted by molar mass. Activity calls are given as the source filed them. No cut-off for these calls is given here.

Target: T1, Human rhinovirus A protease (Human rhinovirus sp.) (UniProt Q4U254)
T1 sequence (whole entry): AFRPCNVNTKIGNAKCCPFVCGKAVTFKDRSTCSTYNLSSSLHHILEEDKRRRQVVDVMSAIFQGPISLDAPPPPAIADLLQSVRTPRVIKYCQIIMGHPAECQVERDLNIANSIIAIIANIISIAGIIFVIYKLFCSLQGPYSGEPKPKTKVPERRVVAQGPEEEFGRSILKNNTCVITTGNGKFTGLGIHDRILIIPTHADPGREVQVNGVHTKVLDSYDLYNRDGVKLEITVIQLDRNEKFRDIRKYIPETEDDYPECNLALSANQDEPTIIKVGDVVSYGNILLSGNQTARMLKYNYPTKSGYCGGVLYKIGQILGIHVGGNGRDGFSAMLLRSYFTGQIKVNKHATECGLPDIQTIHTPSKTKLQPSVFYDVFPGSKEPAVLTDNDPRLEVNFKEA
Test: Irreversible inhibition of Human Rhinovirus (HRV-14) 3C Protease measured as inactivation constant; no inhibition
Conditions: not given
Outline: (§1)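 For serotype 14 3C protease under irreversible inactivation, reactions were started by adding 50 nM enzyme to 1 µM FRET substrate plus typically three to five inhibitor concentrations, monitored continuously. First-order inactivation rate constants came from nonlinear regression when <20% substrate was consumed; otherwise data were corrected for substrate depletion. kobs/[I] was derived by the slope method.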

SMILES | K obs / 1
CCOC(=O)/C=C/c1cccc(C(=O)O)c1 | inactive

Target: T1, Human rhinovirus A protease (Human rhinovirus sp.)
Test: Irreversible inhibition of Human Rhinovirus (HRV-14) 3C Protease measured as inactivation constant; inhibition@ 25
Conditions: concentration not given here
Outline: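 FRET-based continuous fluorometric assay of 3C protease activity. Reactions were started by adding 50 nM 3CP to 1 µM substrate across three to five inhibitor concentrations. First-order inactivation rate constants were fitted by nonlinear regression at each concentration. kobs/[I] was taken by the slope method, with data adjusted for substrate depletion where needed.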

SMILES | inhibition [%]
CCOC(=O)/C=C/c1cc(C(N)=O)ccc1C | 10

Target: T2, Human rhinovirus A protease (Human rhinovirus sp., UniProt Q4U254)
T2 sequence (Q4U254 whole entry): T1 sequence (whole entry)
Test: Inhibition of Human Rhinovirus (HRV-14) 3C Protease
Conditions: not given
Outline: (§2)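 Serotype 14 3C protease activity was followed by a fluorescence resonance energy transfer substrate assay, and reversible inhibition constants (Ki) were determined from it.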

SMILES | pKi
NC(=O)c1cccc(C=O)c1 | 3.98

Target: T2, Human rhinovirus A protease
Test: The compound was tested for reversible inhibition of Human Rhinovirus (HRV) 3C Protease.
Conditions: not given

SMILES | pKi
CCOC(=O)/C(C#N)=C/c1cccc(C(N)=O)c1 | 5.82

Target: T1, Human rhinovirus A protease (Human rhinovirus sp.)
Test: The compound was tested for irreversible inhibition of Human Rhinovirus (HRV) 3C Protease.
Conditions: not given
Outline: as §1

SMILES | K obs / 1 [M⁻¹ s⁻¹]
CCOC(=O)/C=C/c1ccc(OCc2ccccc2)c(C(N)=O)c1 | 30

Target: T1, Human rhinovirus A protease (Human rhinovirus sp.)
Test: Irreversible inhibition of Human Rhinovirus (HRV-14) 3C Protease
Conditions: Rhinovirus B
Outline: as §1

SMILES | K obs / 1 [M⁻¹ s⁻¹]
NC(=O)c1cccc(/C=C/C(=O)OCCO)c1 | 42
CCOC(=O)/C=C/c1cc(CN2CCN(c3ccccc3C#N)CC2)cc(C(N)=O)c1 | 139
CCOC(=O)/C=C/c1cc(CO)cc(C(N)=O)c1 | 54
NC(=O)c1cccc(/C=C/C(=O)OCCc2ccccc2)c1 | 83
CCOC(=O)/C=C/c1cc(O)cc(C(N)=O)c1 | 47
CCOC(=O)/C=C/c1cc(CN(CC)Cc2ccncc2)cc(C(N)=O)c1 | 96
NC(=O)c1cccc(/C=C/C(=O)OCc2ccccc2)c1 | 25
COC(=O)/C=C/c1cccc(C(N)=O)c1 | 28
CCOC(=O)/C=C/c1cccc(C(N)=O)c1 | 52
NC(=O)c1cccc(/C=C/C(=O)OCc2ccccn2)c1 | 57
CCOC(=O)/C=C/c1cc(CSc2nnc(-c3ccccn3)o2)cc(C(N)=O)c1 | 286
CCOC(=O)/C=C/c1cc(CN2CCN(c3ncccn3)CC2)cc(C(N)=O)c1 | 163
CCOC(=O)/C=C/c1cc(CN2CCN(c3ccccn3)CC2)cc(C(N)=O)c1 | 269
CCOC(=O)/C=C/c1cc(CN2CCN(C(=O)OCC)CC2)cc(C(N)=O)c1 | 130

System: HeLa
Test: Antiviral activity using H1HeLa cells (ATCC) infected with HRV-14 (range)
Assay type: functional, cell-based
Conditions: Homo sapiens
Outline: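 H1-HeLa cells were grown in MEM with 10% FBS and infected with HRV-14 at moi 0.08, or mock-infected with medium. Cells were resuspended at 8 × 10^5 cells/mL with drug and read 2 days later by XTT/PMS formazan absorbance at 450/650 nm. EC50 is the concentration restoring formazan to 50% of drug-free uninfected cells. Values come from a single run or the mean of ≥2.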

SMILES | pEC50
CCOC(=O)c1ccc(OCCC2CCN(c3ccc(C)nn3)CC2)cc1 [PIRODAVIR] | 7.70

Target: T2, Human rhinovirus A protease
Test: The compound was tested for binding affinity of Human Rhinovirus (HRV) 3C Protease.
Conditions: not given
Outline: as §2

SMILES | pKi
COc1ccc(C(=O)/C=C/c2cccc(C(N)=O)c2)cc1 | 5.74
NC(=O)c1cccc(/C=C/C(=O)c2ccccn2)c1 | 5.74
NC(=O)c1ccc2c(c1)C=CC2=O | 6.92
NC(=O)c1cccc(/C=C/C(=O)c2ccccc2)c1 | 6.40
NC(=O)c1cccc(/C=C/C(=O)c2ccco2)c1 | 5.72
CC(=O)/C=C/c1cccc(C(N)=O)c1 | 4.60
CN(C)c1ccc(C(=O)/C=C/c2cccc(C(N)=O)c2)cc1 | 5.05

System: HeLa
Test: Antiviral activity measured as minimal inhibitory concentration using H1HeLa cells (ATCC) infected with HRV-14
Assay type: functional
Conditions: Homo sapiens

SMILES | MIC [µM]
CCOC(=O)c1ccc(OCCC2CCN(c3ccc(C)nn3)CC2)cc1 [PIRODAVIR] | 0.03 (≈ 0.0111 µg/mL)
